According to ChEMBL document CHEMBL1153749, “Flavonoids from the heartwood of the Thai medicinal plant Dalbergia parviflora and their effects on estrogenic-responsive human breast cancer cells” (2009):
The source made the active and inactive calls. The calls are words filed in the database; no cut-off is given here.

Assays:
Assay type in all cases: functional
[1] = test system: T47D; assay: Estrogenic activity in luciferase transfected human T47D cells assessed as drug level causing stimulation of cell proliferation equivalent to 10 pM estradiol by luciferase reporter gene assay
Procedure, shortened: (§1)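 Reporter assay in MCF-7 or T47D cells transiently transfected with luciferase. Compounds tested from 0.01 to 10 µM. Luciferase induction is expressed as the compound concentration equivalent to the 10 or 100 pM estradiol response. Values come from linear regression over at least five concentrations in quadruplicate.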

[2] = test system: MCF7; assay: Estrogenic activity in human MCF7 cells assessed as drug level causing stimulation of cell proliferation equivalent to 100 pM estradiol after 96 hrs by alamar blue assay
Procedure, shortened: (§2)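 Cells seeded at 10^4 per well in phenol red-free RPMI with 5% DCC-treated FBS. Compounds added in DMSO (vehicle control 1% DMSO) for 96 h at 37 °C, 5% CO2, with serial estradiol dilutions run alongside. Alamar Blue for 3 h, fluorescence ex 530/em 590 nm. Estradiol-equivalent concentration fitted by linear regression from at least five concentrations in quadruplicate.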

[3] = test system: T47D; assay: Estrogenic activity in human T47D cells assessed as drug level causing stimulation of cell proliferation equivalent to 10 pM estradiol after 96 hrs by alamar blue assay; procedure, shortened: as §2
[4] = test system: MCF7; assay: Estrogenic activity in human MCF7 cells assessed as drug level causing stimulation of cell proliferation equivalent to 10 pM estradiol after 96 hrs by alamar blue assay; procedure, shortened: as §2
[5] = test system: MCF7; assay: Estrogenic activity in luciferase transfected human MCF7 cells assessed as drug level causing stimulation of cell proliferation equivalent to 10 pM estradiol by luciferase reporter gene assay; procedure, shortened: as §1
[6] = test system: MCF7; assay: Estrogenic activity in luciferase transfected human MCF7 cells assessed as drug level causing stimulation of cell proliferation equivalent to 100 pM estradiol by luciferase reporter gene assay; procedure, shortened: as §1
[7] = test system: T47D; assay: Estrogenic activity in luciferase transfected human T47D cells assessed as drug level causing stimulation of cell proliferation equivalent to 100 pM estradiol by luciferase reporter gene assay; procedure, shortened: as §1
[8] = test system: T47D; assay: Estrogenic activity in human T47D cells assessed as drug level causing stimulation of cell proliferation equivalent to 100 pM estradiol after 96 hrs by alamar blue assay; procedure, shortened: as §2

SMILES | Activity [1] | Activity [2] | Activity [3] | Activity [4] | Activity [5] | Activity [6] | Activity [7] | Activity [8]
COc1cc2c(cc1O)C1c3ccc(O)cc3OCC1O2 (racemic) | inactive | inactive | inactive | inactive | inactive | inactive | inactive | inactive
COc1c(C/C=C/c2ccccc2)ccc(O)c1O [HYDROXYOBUSTYRENE] | >100 µM | >100 µM | 5.1 µM | >100 µM | >100 µM | >100 µM | >100 µM | >100 µM
COc1ccc(C2COc3cc(O)ccc3C2=O)c(OC)c1OC (configuration not stated) | 3.3 µM | 46.3 µM | 6.1 µM | 2.5 µM | >100 µM | >100 µM | >100 µM | >100 µM
COc1cc2c(cc1-c1coc3cc(O)cc(O)c3c1=O)OCO2 [KHRINONE D] | 5.3 µM | 4.2 µM | 0.01 µM | 1.8 µM | 0.01 µM | 0.6 µM | >100 µM | >100 µM
COc1ccc(C2COc3cc(O)ccc3C2=O)cc1O (configuration not stated) | 6 µM | >100 µM | >100 µM | 24.5 µM | >100 µM | >100 µM | >100 µM | >100 µM
COc1ccc([C@H]2COc3cc(O)cc(O)c3C2=O)cc1O | 1.3 µM | >100 µM | 0.5 µM | 2.9 µM | 0.6 µM | 2.7 µM | >100 µM | 5.7 µM
COc1ccc(-c2coc3cc(O)ccc3c2=O)c(OC)c1O [KHRINONE E] | >100 µM | >100 µM | >100 µM | 4.7 µM | 5.9 µM | >100 µM | >100 µM | >100 µM
COc1cc([C@H]2Oc3cc(O)ccc3C(=O)[C@@H]2O)ccc1O [ERYCIBENIN D] | 0.3 µM | >100 µM | 5.7 µM | >100 µM | >100 µM | >100 µM | >100 µM | >100 µM
COc1cc(O)c([C@@H]2COc3cc(O)ccc3C2)cc1OC | >100 µM | 0.2 µM | 0.02 µM | 1.1 µM | >100 µM | >100 µM | >100 µM | >100 µM
COc1ccc(-c2coc3cc(O)ccc3c2=O)cc1O [CALYCOSIN] | 8.8 µM | >100 µM | 4.1 µM | >100 µM | 0.6 µM | 4.7 µM | >100 µM | >100 µM
COc1ccc([C@H]2COc3cc(O)ccc3C2=O)c(OC)c1O | 0.6 µM | 9.4 µM | 2.1 µM | 2.1 µM | >100 µM | >100 µM | >100 µM | 8.9 µM
COc1ccc(C2COc3c(ccc(O)c3O)C2)c(OC)c1O (configuration not stated) | inactive | inactive | inactive | inactive | inactive | inactive | inactive | inactive
COc1cc(-c2coc3cc(O)ccc3c2=O)ccc1O | 1.2 µM | >100 µM | >100 µM | 4.7 µM | 1.1 µM | 2.2 µM | 5.8 µM | >100 µM
COc1ccc(C2COc3cc(O)ccc3C2=O)c(O)c1 (configuration not stated) | 7.3 µM | 45.3 µM | 1.5 µM | 5.7 µM | >100 µM | >100 µM | >100 µM | 33.7 µM
